High-throughput results (PubChem)
TAG inh – triacylglycerol accumulation inhibition; H9c2 cells, Nile Red lipid (TAG) fluorescence; cells loaded with 200 µM oleic acid; inhibition, % at 12.5 µM; actives 0.66% (n = 230,000);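 active means pattern-corrected inhibition of lipid staining of at least 50% with the nuclear-stain viability signal not falling by more than 50%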
MT1-MMP act inh – inhibitors of human MT1-MMP activation | P50281 | HT1080 RFP-PRO-GFP cells, GFP/RFP ratio fluorescence, overnight; percent of plate control window, DMSO zero | GFP/RFP ratio change, % at 20 µM | actives 0.061% (n = 360,000) | AID 651647;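 active means GFP/RFP ratio change of at least 30% with cell ATP level not reduced by more than half and red fluorescence within 50% of control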
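Test system: HT1080 cells expressing an RFP-PRO-GFP fluorescent reporter construct / Compound dosing: single-point 20 µM compound, 1% DMSO / Schedule: cells overnight before dosing, compound overnight, 37 °C, 5% CO2 / Evaluation: GFP/RFP fluorescence ratio / Control set: DMSO and RFP-L50D-GFP cell wells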
Tn6 DDE FP – disrupts Tn6 cyclic peptide binding to fibrin D-Dimer-E complex; P02675; Fibrin DD(E) TRITC-Tn6 fluorescence polarization displacement; inhibition, % at 8.3 µM; actives 0.21% (n = 370,000); AID 720509;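 active means inhibition above a per-campaign cutoff: mean of compounds within control limits plus 3 SD, cut at about 15% in these data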
Target sequence (P02675 whole entry, looked up): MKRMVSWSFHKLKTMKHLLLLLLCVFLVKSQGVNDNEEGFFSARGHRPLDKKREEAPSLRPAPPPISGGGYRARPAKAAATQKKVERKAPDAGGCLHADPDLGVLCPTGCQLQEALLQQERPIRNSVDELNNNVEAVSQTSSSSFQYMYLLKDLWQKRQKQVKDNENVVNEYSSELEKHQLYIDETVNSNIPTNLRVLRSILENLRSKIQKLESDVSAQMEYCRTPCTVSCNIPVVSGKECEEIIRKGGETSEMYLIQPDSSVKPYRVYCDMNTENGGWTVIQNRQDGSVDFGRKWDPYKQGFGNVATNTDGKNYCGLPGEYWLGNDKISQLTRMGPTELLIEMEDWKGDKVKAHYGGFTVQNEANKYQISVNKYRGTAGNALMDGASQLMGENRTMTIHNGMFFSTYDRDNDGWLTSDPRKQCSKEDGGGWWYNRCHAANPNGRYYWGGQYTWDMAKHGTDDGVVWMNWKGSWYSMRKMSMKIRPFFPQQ
DDE Tn7 FP inh – disrupts Tn7 cyclic peptide binding to fibrin D-Dimer-E complex; AID 720508; P02675; inhibition, % at 8.3 µM; FP displacement of FITC-Tn7 peptide from fibrin DD(E); 0% = median of compound wells per plate; actives 0.13% (n = 370,000);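 active means inhibition above the mean of compounds falling within the control limits plus 3 SD of them, cut at about 14% in these data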
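Assay system: human fibrin DD(E) protein / Input: 2 µM fibrin DD(E) / Benchmarks: high control of 10 µM Aha-Tn7 peptide / Measured by: fluorescence polarization of the labelled Tn7 tracer / Medium: Tris buffer with calcium and detergent, pH 7.8 / Timing: 10 min compound pre-incubation, 3 h probe incubation at room temperature / Repeats: one replicate per compound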
DAGLB inhibitor – blocks human DAGLB lipase activity | Q8NCG7 | HEK293T DAGLB membrane lysate, EnzChek fluorogenic substrate | inhibition, % at 5.17 µM | actives 0.059% (n = 340,000); in the data active means inhibition above about 34%
H9c2 protect – modulators protecting cardiomyocytes from myocardial damage | H9c2 cardiomyocytes, H2O2 injury protection, ATPLite, 2 h | protection from H2O2 cell death, % at 20 µM | actives 0.63% (n = 360,000);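 active means compounds giving at least 50% protection of heart cells from peroxide-induced death in the single-dose screen, raw or plate-pattern-corrected value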
DAGLB confirm – DAGLB (human) inhibition, confirmation screen | shares compounds with DAGLB inhibitor | inhibition, % at 5.17 µM | HEK293T DAGLB membrane lysate, EnzChek fluorogenic substrate | actives 73% (n = 190);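 active means mean inhibition over triplicate wells above a set limit taken from the primary lipase screen, cut at about 34% in these data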
TAG conf – confirmation of triacylglycerol accumulation inhibitors; shares compounds with TAG inh; H9c2 lipid accumulation, Nile Red fluorescence; cells loaded with 200 µM oleic acid; inhibition, % at 12.5 µM; actives 71% (n = 990); AID 651629;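 active means mean inhibition across replicates of 40% or more; inactive means mean inhibition below 40%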
MT1-MMP conf – MT1-MMP (human) activation inhibition, single-concentration validation. shares compounds with MT1-MMP act inh. HT1080 RFP-PRO-GFP cells, GFP and RFP fluorescence ratio, overnight. inhibition, % at 20 µM. actives 10% (n = 200);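 active means inhibition of at least 50% in the primary cell screen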
Large screens that a line does not name were inactive (follow-up assays come after a bar, where shown). In the library only some 1.4% were active in any assay of this set; here they are far more common.

COc1cc2c(cc1OC)-c1c3c(cc4c1[C@@H](C2)N(C)CC4)OCO3	TAG inh 53, MT1-MMP act inh 33 | MT1-MMP conf inactive
CC(C)CCOC(=O)c1c(N)n(CC2CCCO2)c2nc3ccccc3nc12 (centres undefined)	none
O=C(c1ccc(C(F)(F)F)cc1)C1CCCN(Cc2ccncc2)C1 (centres undefined)	none
O=C(CF)NC(Nc1cccc2cccnc12)C(Cl)(Cl)Cl (centres undefined)	MT1-MMP act inh 49 | MT1-MMP conf inactive
CC(=O)Nc1ccccc1OP1(=O)COc2ccccc2OC1	none (no result: TAG inh)
NP(=O)(OCCCCc1ccccc1)Oc1ccccc1Cl (centres undefined)	DAGLB inhibitor 39 | DAGLB confirm 40
CCC1(NS(=O)(=O)c2ccc(N)cc2)C(=O)N(C)C(=O)N(C)C1=O	none
CCOC(=O)CNC(=O)N1Cc2cc(Br)ccc2-n2nncc2C1	none (no result: TAG inh, MT1-MMP act inh, DAGLB inhibitor, H9c2 protect)
CC[n+]1c(/C=C/N(C)c2ccccc2)sc2ccc(Cl)cc21	MT1-MMP act inh 52 (no result: TAG inh) | MT1-MMP conf inactive
O=C(O)c1cccc2c1NC(C(=O)O)C1CC(Sc3ccccc3[N+](=O)[O-])C(Cl)C21 (centres undefined)	MT1-MMP act inh 38, DAGLB inhibitor 39 (no result: TAG inh) | DAGLB confirm inactive | MT1-MMP conf inactive
COC(=O)C1=C(c2ccccc2OCc2ccccc2)C[C@@H]2CC[C@H]1N2C(=O)NCc1ccc(OC)c(OC)c1	TAG inh 56 | TAG conf inactive
Cc1ccc(N)cc1Cl	none
COc1nc(C)nc(NC(=O)NS(=O)(=O)c2ccccc2Cl)n1	none
CC(C)OC(=O)c1c(N)n(CC2CCCO2)c2nc3ccccc3nc12 (centres undefined)	MT1-MMP act inh 37 | MT1-MMP conf inactive
O=C(CN1C(=O)[C@@H](Cc2c[nH]c3ccccc23)N=C(c2ccccc2)c2ccccc21)NC1CCCCC1	none (no result: TAG inh, MT1-MMP act inh, DAGLB inhibitor, H9c2 protect)
Cc1ccc(/C=C2\C(=O)NC(=S)N(c3ccc(F)cc3)C2=O)s1	none
O=C1CC[C@@]2(O)[C@H]3Cc4ccc(O)c5c4[C@@]2(CCN3CC2CC2)C1O5 (some centres undefined)	none (no result: TAG inh, MT1-MMP act inh, DAGLB inhibitor, H9c2 protect)
Cc1ccccc1CCC[C@H](CC1CCCCC1)CN(C)C(=O)Oc1ccccc1	none (no result: TAG inh, MT1-MMP act inh, DAGLB inhibitor, H9c2 protect)
C=CCN1C(=O)/C(=C/c2cccs2)C(=O)NC1=S	MT1-MMP act inh 35 | MT1-MMP conf inactive
Cc1ccc2nc(-c3ccc(CN4CCC(n5nnc6ccccc65)CC4)cc3)c(-c3ccccc3)nc2c1	none (no result: TAG inh, MT1-MMP act inh, DAGLB inhibitor, H9c2 protect)
COC(=O)C1=C(c2ccc(OC(F)(F)F)cc2)C[C@@H]2CC[C@H]1N2C(=O)NCCc1ccccc1	MT1-MMP act inh 31 | MT1-MMP conf inactive
CCCCn1c(N)c(C(=O)NCc2cccs2)c2nc3ccccc3nc21	TAG inh 67 | TAG conf inactive
CCOC(=O)C(NC(=O)CC)(Nc1ccc(C(O)(C(=O)OCC)C(F)(F)F)cc1C)C(F)(F)F (centres undefined)	TAG inh 55 | TAG conf inactive
O=P(O)(O)CN1CCNCCN(CP(=O)(O)O)CCNCC1	TAG inh 57 | TAG conf 63
COC(=O)C1=C(c2cc3ccccc3s2)C[C@@H]2CC[C@H]1N2C(=O)N1CCOCC1	TAG inh 52 | TAG conf 45
COC(=O)C1=C(c2ccccc2OCc2ccccc2)C[C@@H]2CC[C@H]1N2C(=O)NCc1cccc(F)c1	none
